Experimental data published in ChEMBL document CHEMBL1914430, “Synthesis of some new 1,3,5-trisubstituted pyrazolines bearing benzene sulfonamide as anticancer and anti-inflammatory agents” (Bioorg Med Chem Lett, 2011).

How the values were obtained:
Assay type in all cases: functional
K562 = assay: Anticancer activity against human K562 cells after 48 hrs; settings: K562, 48 h
Outline: (§1)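 NCI Drug Evaluation Branch 60-cell-line screen across leukemia, melanoma, lung, colon, CNS, ovarian, renal, prostate and breast panels. The incubation period is 48 h. Parameters are derived from dose–response data: GI50 is the concentration giving 50% decrease in net growth, TGI is total growth inhibition, and LC50 is net 50% loss of initial cells. Values beyond the tested range are reported as greater or less than the maximum or minimum concentration.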

MOLT-4 = assay: Anticancer activity against human MOLT4 cells after 48 hrs; settings: MOLT-4, 48 h
Outline: (§2)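 NCI 60-line panel protocol with a 48 h incubation. Per line: GI50 = concentration giving 50% decrease in net cell growth; TGI = total growth inhibition; LC50 = net 50% loss of initial cells. When the level was not reached or was exceeded, the value is given as greater or less than the highest or lowest concentration tested.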

RPMI-8226 = assay: Anticancer activity against human RPMI8226 cells after 48 hrs; settings: RPMI-8226, 48 h; outline: as §2
HOP-62 = assay: Anticancer activity against human HOP62 cells after 48 hrs; settings: HOP-62, 48 h; outline: as §1
HOP-92 = assay: Anticancer activity against human HOP92 cells after 48 hrs; settings: HOP-92, 48 h; outline: as §1
NCI-H23 = assay: Anticancer activity against human NCI-H23 cells after 48 hrs; settings: NCI-H23, 48 h; outline: as §2
NCI-H322M = assay: Anticancer activity against human NCI-H322M cells after 48 hrs; outline: as §2
NCI-H460 = assay: Anticancer activity against human NCI-H460 cells after 48 hrs; settings: NCI-H460, 48 h; outline: as §2
COLO 205 = assay: Anticancer activity against human COLO205 cells after 48 hrs; settings: COLO 205, 48 h; outline: as §1
HCC 2998 = assay: Anticancer activity against human HCC2998 cells after 48 hrs; settings: HCC 2998, 48 h; outline: as §1
SW-620 = assay: Anticancer activity against human SW620 cells after 48 hrs; settings: SW-620, 48 h; outline: as §2
SF-295 = assay: Anticancer activity against human SF295 cells after 48 hrs; settings: SF-295, 48 h; outline: as §2
SF-539 = assay: Anticancer activity against human SF539 cells after 48 hrs; settings: SF-539, 48 h; outline: as §2
SNB-19 = assay: Anticancer activity against human SNB19 cells after 48 hrs; settings: SNB-19, 48 h; outline: as §2
SNB-75 = assay: Anticancer activity against human SNB75 cells after 48 hrs; settings: SNB-75, 48 h; outline: as §2
LOX IMVI = assay: Anticancer activity against human LOXIMVI cells after 48 hrs; outline: as §1
Malme-3M = assay: Anticancer activity against human MALME-3M cells after 48 hrs; outline: as §1
MDA-MB-435 = assay: Anticancer activity against human MDA-MB-435 cells after 48 hrs; settings: MDA-MB-435, 48 h; outline: as §1
SK-MEL-5 = assay: Anticancer activity against human SK-MEL-5 cells after 48 hrs; settings: SK-MEL-5, 48 h; outline: as §2
UACC-62 = assay: Anticancer activity against human UACC62 cells after 48 hrs; settings: UACC-62, 48 h
Outline: (§3)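 NCI ~60 human tumour cell line panel with a 48 h incubation. GI50 is the concentration giving a 50% fall in net growth, TGI gives total growth inhibition, and LC50 gives a net 50% loss of initial cells. An effect not reached or exceeded is reported as greater or less than the highest or lowest concentration tested.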

OVCAR-4 = assay: Anticancer activity against human OVCAR4 cells after 48 hrs; settings: OVCAR-4, 48 h; outline: as §2
OVCAR-8 = assay: Anticancer activity against human OVCAR8 cells after 48 hrs; settings: OVCAR-8, 48 h; outline: as §2
NCI/ADR-RES = assay: Anticancer activity against human NCI/ADR-RES cells after 48 hrs; outline: as §2
786-0 = assay: Anticancer activity against human 786-0 cells after 48 hrs; settings: 786-0, 48 h; outline: as §1
A498 = assay: Anticancer activity against human A498 cells after 48 hrs; settings: A498, 48 h; outline: as §1
ACHN = assay: Anticancer activity against human ACHN cells after 48 hrs; outline: as §1
RXF 393 = assay: Anticancer activity against human RXF393 cells after 48 hrs; settings: RXF 393, 48 h; outline: as §2
UO-31 = assay: Anticancer activity against human UO31 cells after 48 hrs; settings: UO-31, 48 h; outline: as §3
PC-3 = assay: Anticancer activity against human PC3 cells after 48 hrs; settings: PC-3, 48 h; outline: as §2
DU-145 = assay: Anticancer activity against human DU145 cells after 48 hrs; settings: DU-145, 48 h; outline: as §1
[1] = Anticancer activity against human Hs 578T cells after 48 hrs; outline: as §1
T47D = assay: Anticancer activity against human T47D cells after 48 hrs; outline: as §3
[2] = read-out: LC50 (the source's name)

## COc1ccc(C2CC(c3cc(Cl)c(C)cc3O)=NN2c2ccc(S(N)(=O)=O)cc2)cc1OC (stereo not drawn)
K562
  GI50: 3.18 µM
  LC50 (concentration killing 50% of initial cells): > 100 µM
MOLT-4
  GI50: 5.29 µM
  LC50: > 100 µM
  TGI: > 100 µM
RPMI-8226
  GI50: 4.1 µM
  LC50 (concentration for net 50% loss of initial cells): > 100 µM
  TGI: 100 µM
HOP-62
  GI50: 3.92 µM
  LC50 (concentration for 50% net loss of initial cells): 52.4 µM
  TGI: 14.1 µM
HOP-92
  GI50: 1.81 µM
  TGI: 7.42 µM
HOP-92; [2]
  CC50: > 100 µM
NCI-H23
  GI50: 3.11 µM
  LC50 (concentration killing 50% of initial cells): > 100 µM
  TGI: 13.6 µM
NCI-H322M
  GI50: 4.45 µM
  LC50 (net 50% loss of initial cells): > 100 µM
  TGI: 39.7 µM
NCI-H460
  GI50: 2.5 µM
  LC50 (50% lethal concentration): 22 µM
  TGI: 5.85 µM
COLO 205
  GI50: 1.93 µM
  LC50 (concentration giving net 50% loss of initial cells): 6.02 µM
  TGI: 3.41 µM
HCC 2998
  GI50: 2.72 µM
  LC50 (net 50% loss of initial cells): 27.4 µM
  TGI: 7.25 µM
SW-620
  GI50: 4.08 µM
  TGI: 26.6 µM
SW-620; [2]
  CC50: > 100 µM
SF-295
  GI50: 2.7 µM
  LC50 (concentration giving net 50% loss of initial cells): 0.34 µM
  TGI: 6.24 µM
SF-539
  GI50: 2.1 µM
  LC50 (concentration causing net 50% loss of initial cells): 12 µM
  TGI: 4.75 µM
SNB-19
  GI50: 5.53 µM
  TGI: 89.3 µM
SNB-19; [2]
  CC50: > 100 µM
SNB-75
  GI50: 2.7 µM
  TGI: 97.2 µM
SNB-75; [2]
  CC50: > 100 µM
LOX IMVI
  GI50: 3.35 µM
  TGI: 11 µM
LOX IMVI; [2]
  CC50: 37.4 µM
Malme-3M
  GI50: 3.65 µM
  TGI: 24.6 µM
Malme-3M; [2]
  CC50: > 100 µM
MDA-MB-435
  GI50: 3.97 µM
  TGI: 24 µM
MDA-MB-435; [2]
  CC50: > 100 µM
SK-MEL-5
  GI50: 4.28 µM
  LC50: 39.7 µM
  TGI: 15.2 µM
UACC-62
  GI50: 3.13 µM
  LC50: 43.3 µM
  TGI: 12.9 µM
OVCAR-4
  GI50: 4.18 µM
  LC50: > 100 µM
OVCAR-8
  GI50: 3.39 µM
  TGI: 17.9 µM
OVCAR-8; [2]
  CC50: > 100 µM
NCI/ADR-RES
  GI50: 3.39 µM
  TGI: 14.1 µM
NCI/ADR-RES; [2]
  CC50: > 100 µM
786-0
  GI50: 2.37 µM
  TGI: 5.04 µM
786-0; [2]
  CC50: > 100 µM
A498
  GI50: 3.98 µM
  TGI: 24.7 µM
A498; [2]
  CC50: > 100 µM
ACHN
  GI50: 3.15 µM
  TGI: 12.2 µM
ACHN; [2]
  CC50: > 100 µM
RXF 393
  GI50: 2.88 µM
  LC50: 31.4 µM
  TGI: 7.52 µM
UO-31
  GI50: 3.3 µM
UO-31; [2]
  CC50: > 100 µM
PC-3
  GI50: 2.61 µM
  TGI: 13.7 µM
PC-3; [2]
  CC50: > 100 µM
DU-145
  GI50: 4.49 µM
  LC50 (concentration causing net 50% loss of initial cells): > 100 µM
  TGI: 21.7 µM
[1]
  GI50: 3.29 µM
  TGI: 34.3 µM
[1]; [2]
  CC50: > 100 µM
T47D
  GI50: 3.1 µM
  TGI: 13.3 µM
T47D; [2]
  CC50: > 100 µM
